≈ marks a conversion by molar mass, not a printed value.
Assays:
[1] = test system: Bifidobacterium breve; assay: Antimicrobial activity against 90 mins oxgall-stressed Bifidobacterium breve R0070 after 18 hrs; format: functional
In short: (§1)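 Cells pelleted from mid-log MRS culture and resuspended in MRS (initial pH 6.5) with 0.3% (wt/vol) oxgall for 90 min anaerobically at 37°C. They were then regrown in MRS pH 6.5 for 24 h (footnote: 18 h) anaerobically and tested for MIC by the same broth microdilution assay. Median of four repetitions.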

[2] = test system: Bifidobacterium breve; assay: Antimicrobial activity against 90 mins hydrogen peroxide-stressed Bifidobacterium breve R0070 after 18 hrs; format: functional
In short: (§2)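 Stress applied for 90 min at 37°C under anaerobic conditions, using MRS (initial pH 6.5) containing H2O2 at each strain's own inhibitory concentration. The H2O2 level was set beforehand by microplate tolerance testing. Challenged cells were regrown in MRS for 24 h (footnote: 18 h) before MIC testing by broth microdilution. Median of four repetitions.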

[3] = test system: Bifidobacterium pseudolongum; assay: Antimicrobial activity against 60 min 1 M HCl-stressed Bifidobacterium pseudolongum ATCC 25562 after 18 hrs; format: functional
In short: (§3)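 Mid-log MRS culture pelleted and resuspended in MRS broth brought to pH 2.0 with 1 M HCl, held anaerobically at 37°C for 60 min, then subcultured in MRS (pH 6.5) for 24 h anaerobically before MIC testing by broth microdilution (as for unstressed cells). Table footnote gives 18 h anaerobic regrowth after the stress. MIC is the median of four repetitions.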

[4] = test system: Bifidobacterium longum; assay: Antimicrobial activity against 90 mins hydrogen peroxide-stressed Bifidobacterium longum R0175 after 18 hrs; format: functional; in short: as §2
[5] = test system: Bifidobacterium breve; assay: Antimicrobial activity against 60 min 1 M HCl-stressed Bifidobacterium breve ATCC 15700 after 18 hrs; format: functional; in short: as §3
[6] = test system: Bifidobacterium longum; assay: Antimicrobial activity against 90 mins hydrogen peroxide-stressed Bifidobacterium longum ATCC 15708 after 18 hrs; format: functional; in short: as §2
[7] = Antimicrobial activity against 60 min 1 M HCl-stressed Bifidobacterium infantis ATCC 15697 after 18 hrs; format: functional, Bifidobacterium longum subsp. infantis; details: Bifidobacterium longum; in short: as §3
[8] = test system: Bifidobacterium longum; assay: Antimicrobial activity against 60 min 1 M HCl-stressed Bifidobacterium longum P/N 601377 after 18 hrs; format: functional; in short: as §3
[9] = Antimicrobial activity against 90 mins oxgall-stressed Bifidobacterium infantis ATCC 15697 after 18 hrs; format: functional, Bifidobacterium longum subsp. infantis; details: Bifidobacterium longum; in short: as §1
[10] = test system: Bifidobacterium animalis; assay: Antimicrobial activity against Bifidobacterium animalis ATCC 27536; format: functional
In short: (§4)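 Broth microdilution in MRS plus 0.05% L-cysteine-HCl. Mid-log culture adjusted to OD650 0.1, giving about 2.5 × 10^4 to 5.0 × 10^4 CFU/well, then added to twofold serial dilutions of agent. Plates incubated anaerobically at 37°C for 18 h and read at OD650. MIC is the lowest concentration matching the uninoculated blank OD, taken as the median of four repeats.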

[11] = test system: Bifidobacterium longum; assay: Antimicrobial activity against 60 min 1 M HCl-stressed Bifidobacterium longum R0175 after 18 hrs; format: functional; in short: as §3
[12] = test system: Bifidobacterium animalis; assay: Antimicrobial activity against 60 min 1 M HCl-stressed Bifidobacterium animalis ATCC 27536 after 18 hrs; format: functional; in short: as §3
[13] = test system: Bifidobacterium bifidum; assay: Antimicrobial activity against 90 mins oxgall-stressed Bifidobacterium bifidum BB12 after 18 hrs; format: functional; in short: as §1
[14] = test system: Bifidobacterium bifidum; assay: Antimicrobial activity against 60 min 1 M HCl-stressed Bifidobacterium bifidum R0071 after 18 hrs; format: functional; in short: as §3
[15] = test system: Bifidobacterium longum; assay: Antimicrobial activity against 90 mins oxgall-stressed Bifidobacterium longum ATCC 15707 after 18 hrs; format: functional; in short: as §1
[16] = test system: Bifidobacterium longum; assay: Antimicrobial activity against Bifidobacterium longum R0175; format: functional; in short: as §4
[17] = test system: Bifidobacterium thermophilum; assay: Antimicrobial activity against 90 mins hydrogen peroxide-stressed Bifidobacterium thermophilum ATCC 25866 after 18 hrs; format: functional; in short: as §2
[18] = test system: Bifidobacterium bifidum; assay: Antimicrobial activity against 60 min 1 M HCl-stressed Bifidobacterium bifidum BB12 after 18 hrs; format: functional; in short: as §3
[19] = test system: Bifidobacterium thermophilum; assay: Antimicrobial activity against 90 mins oxgall-stressed Bifidobacterium thermophilum ATCC 25866 after 18 hrs; format: functional; in short: as §1
[20] = test system: Bifidobacterium breve; assay: Antimicrobial activity against 90 mins hydrogen peroxide-stressed Bifidobacterium breve ATCC 15700 after 18 hrs; format: functional; in short: as §2
[21] = test system: Bifidobacterium thermophilum; assay: Antimicrobial activity against Bifidobacterium thermophilum ATCC 25866; format: functional; in short: as §4
[22] = test system: Bifidobacterium longum; assay: Antimicrobial activity against 90 mins hydrogen peroxide-stressed Bifidobacterium longum P/N 601377 after 18 hrs; format: functional; in short: as §2
[23] = test system: Bifidobacterium breve; assay: Antimicrobial activity against 90 mins oxgall-stressed Bifidobacterium breve ATCC 15700 after 18 hrs; format: functional; in short: as §1
[24] = test system: Bifidobacterium animalis; assay: Antimicrobial activity against 90 mins oxgall-stressed Bifidobacterium animalis ATCC 27536 after 18 hrs; format: functional; in short: as §1
[25] = test system: Bifidobacterium longum; assay: Antimicrobial activity against 90 mins hydrogen peroxide-stressed Bifidobacterium longum ATCC 15707 after 18 hrs; format: functional; in short: as §2
[26] = test system: Bifidobacterium breve; assay: Antimicrobial activity against Bifidobacterium breve R0070; format: functional; in short: as §4
[27] = test system: Bifidobacterium breve; assay: Antimicrobial activity against Bifidobacterium breve ATCC 15700; format: functional; in short: as §4
[28] = test system: Bifidobacterium bifidum; assay: Antimicrobial activity against 90 mins hydrogen peroxide-stressed Bifidobacterium bifidum BB12 after 18 hrs; format: functional; in short: as §2
[29] = test system: Bifidobacterium longum; assay: Antimicrobial activity against 60 min 1 M HCl-stressed Bifidobacterium longum ATCC 15707 after 18 hrs; format: functional; in short: as §3
[30] = test system: Bifidobacterium bifidum; assay: Antimicrobial activity against 90 mins oxgall-stressed Bifidobacterium bifidum ATCC 15696 after 18 hrs; format: functional; in short: as §1
[31] = Antimicrobial activity against Bifidobacterium infantis ATCC 15697; format: functional, Bifidobacterium longum subsp. infantis; details: Bifidobacterium longum; in short: as §4
[32] = test system: Bifidobacterium longum; assay: Antimicrobial activity against Bifidobacterium longum ATCC 15707; format: functional; in short: as §4
[33] = test system: Bifidobacterium bifidum; assay: Antimicrobial activity against Bifidobacterium bifidum R0071; format: functional; in short: as §4
[34] = test system: Bifidobacterium animalis; assay: Antimicrobial activity against 90 mins hydrogen peroxide-stressed Bifidobacterium animalis ATCC 27536 after 18 hrs; format: functional; in short: as §2
[35] = test system: Bifidobacterium longum; assay: Antimicrobial activity against Bifidobacterium longum P/N 601377; format: functional; in short: as §4
[36] = test system: Bifidobacterium breve; assay: Antimicrobial activity against 60 min 1 M HCl-stressed Bifidobacterium breve R0070 after 18 hrs; format: functional; in short: as §3
[37] = test system: Bifidobacterium bifidum; assay: Antimicrobial activity against 90 mins hydrogen peroxide-stressed Bifidobacterium bifidum R0071 after 18 hrs; format: functional; in short: as §2
[38] = test system: Bifidobacterium bifidum; assay: Antimicrobial activity against Bifidobacterium bifidum ATCC 15696; format: functional; in short: as §4
[39] = test system: Bifidobacterium pseudolongum; assay: Antimicrobial activity against Bifidobacterium pseudolongum ATCC 25562; format: functional; in short: as §4
[40] = test system: Bifidobacterium longum; assay: Antimicrobial activity against Bifidobacterium longum ATCC 15708; format: functional; in short: as §4
[41] = test system: Bifidobacterium bifidum; assay: Antimicrobial activity against 90 mins oxgall-stressed Bifidobacterium bifidum R0071 after 18 hrs; format: functional; in short: as §1
[42] = test system: Bifidobacterium pseudolongum; assay: Antimicrobial activity against 90 mins oxgall-stressed Bifidobacterium pseudolongum ATCC 25562 after 18 hrs; format: functional; in short: as §1
[43] = test system: Bifidobacterium longum; assay: Antimicrobial activity against 90 mins oxgall-stressed Bifidobacterium longum ATCC 15708 after 18 hrs; format: functional; in short: as §1
[44] = test system: Bifidobacterium bifidum; assay: Antimicrobial activity against Bifidobacterium bifidum BB12; format: functional; in short: as §4
[45] = test system: Bifidobacterium longum; assay: Antimicrobial activity against 90 mins oxgall-stressed Bifidobacterium longum P/N 601377 after 18 hrs; format: functional; in short: as §1
[46] = test system: Bifidobacterium longum; assay: Antimicrobial activity against 90 mins oxgall-stressed Bifidobacterium longum R0175 after 18 hrs; format: functional; in short: as §1
[47] = test system: Bifidobacterium thermophilum; assay: Antimicrobial activity against 60 min 1 M HCl-stressed Bifidobacterium thermophilum ATCC 25866 after 18 hrs; format: functional; in short: as §3

CN[C@H](CC(C)C)C(=O)N[C@H]1C(=O)N[C@@H](CC(N)=O)C(=O)N[C@H]2C(=O)N[C@H]3C(=O)N[C@H](C(=O)N[C@H](C(=O)O)c4cc(O)cc(O)c4-c4cc3ccc4O)[C@H](O)c3ccc(c(Cl)c3)Oc3cc2cc(c3O[C@@H]2O[C@H](CO)[C@@H](O)[C@H](O)[C@H]2O[C@H]2C[C@](C)(N)[C@H](O)[C@H](C)O2)Oc2ccc(cc2Cl)[C@H]1O [VANCOMYCIN]
MIC [1]: > 500 µg/mL
MIC [2]: > 500 µg/mL
MIC [3]: 0.98 µg/mL (≈ 0.676 µM)
MIC [4]: > 500 µg/mL
MIC [5]: > 500 µg/mL
MIC [6]: > 500 µg/mL
MIC [7]: 0.98 µg/mL (≈ 0.676 µM)
MIC [8]: > 500 µg/mL
MIC [9]: 0.98 µg/mL (≈ 0.676 µM)
MIC [10]: 500 µg/mL (≈ 345 µM)
MIC [11]: 0.98 µg/mL (≈ 0.676 µM)
MIC [12]: > 500 µg/mL
MIC [13]: > 500 µg/mL
MIC [14]: > 500 µg/mL
MIC [15]: > 500 µg/mL
MIC [16]: 500 µg/mL (≈ 345 µM)
MIC [17]: > 500 µg/mL
MIC [18]: > 500 µg/mL
MIC [19]: > 500 µg/mL
MIC [20]: > 500 µg/mL
MIC [21]: > 500 µg/mL
MIC [22]: > 500 µg/mL
MIC [23]: > 500 µg/mL
MIC [24]: 1.9 µg/mL (≈ 1.31 µM)
MIC [25]: > 500 µg/mL
MIC [26]: 500 µg/mL (≈ 345 µM)
MIC [27]: > 500 µg/mL
MIC [28]: > 500 µg/mL
MIC [29]: > 500 µg/mL
MIC [30]: > 500 µg/mL
MIC [31]: > 500 µg/mL
MIC [32]: 500 µg/mL (≈ 345 µM)
MIC [33]: 500 µg/mL (≈ 345 µM)
MIC [34]: > 500 µg/mL
MIC [35]: > 500 µg/mL
MIC [36]: > 500 µg/mL
MIC [37]: > 500 µg/mL
MIC [38]: > 500 µg/mL
MIC [39]: > 500 µg/mL
MIC [40]: 500 µg/mL (≈ 345 µM)
MIC [41]: > 500 µg/mL
MIC [42]: 0.98 µg/mL (≈ 0.676 µM)
MIC [43]: 0.98 µg/mL (≈ 0.676 µM)
MIC [44]: > 500 µg/mL
MIC [45]: > 500 µg/mL
MIC [46]: > 500 µg/mL
MIC [47]: > 500 µg/mL
